Active and inactive are the calls of the source. The calls are words filed in the database; no cut-off is given here.
How the values were obtained:
Type in all cases: cell-based
[1] = biological target: Homeobox protein Nkx-2.5 (Mus musculus) (UniProt P42582); test: Enhancement of mouse NKX2-5 expressed in Chlorocebus aethiops COS1 cells harboring 3xHA reporter gene assessed as protein-induced transcriptional activity at 10 uM after 24 hrs by luciferase reporter gene assay relative to control
In short: (§1)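 COS-1 cells seeded 14 000/well and grown overnight. Transfection for 6 h in serum- and antibiotic-free medium with pGL3-3xHA reporter (100 ng/well) and pMT2-NKX2-5 (25 ng/well), Fugene 6 1:3. Compound or 0.1% DMSO vehicle for 24 h, then luciferase luminescence. Triplicate wells with Grubbs outlier removal, % of control.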

[2] = biological target: Transcription factor GATA-4 (Mus musculus) (UniProt Q08369); test: Enhancement of mouse GATA4 expressed in Chlorocebus aethiops COS1 cells harboring NP-112 reporter gene assessed as BNP promoter-driven transcriptional activity at 10 uM after 24 hrs by luciferase reporter gene assay relative to control
Sequence of Transcription factor GATA-4 (Mus musculus) (Q08369 whole entry): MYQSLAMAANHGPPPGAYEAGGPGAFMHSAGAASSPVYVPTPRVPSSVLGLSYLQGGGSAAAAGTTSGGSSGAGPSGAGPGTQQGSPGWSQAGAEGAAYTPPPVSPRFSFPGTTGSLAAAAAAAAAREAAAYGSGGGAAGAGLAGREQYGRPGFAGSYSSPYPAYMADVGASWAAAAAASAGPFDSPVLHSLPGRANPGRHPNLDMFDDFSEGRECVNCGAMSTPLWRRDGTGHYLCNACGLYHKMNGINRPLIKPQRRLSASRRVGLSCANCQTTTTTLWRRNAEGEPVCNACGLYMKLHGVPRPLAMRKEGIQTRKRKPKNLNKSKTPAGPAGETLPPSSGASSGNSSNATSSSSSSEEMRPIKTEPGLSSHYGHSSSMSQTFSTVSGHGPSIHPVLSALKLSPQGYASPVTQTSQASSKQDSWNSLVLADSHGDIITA
In short: (§2)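 GATA reporter assay: COS-1 cells (14 000/well, overnight) transfected 6 h serum/antibiotic-free with NP-112 reporter (tandem GATA sites plus rat BNP minimal promoter, 100 ng/well) and pMT2-GATA4 (25 ng/well), Fugene 6 1:3. Treated 24 h with compound or 0.1% DMSO. Luminescence read; triplicates, Grubbs outliers removed, % of control.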

[3] = biological target: T1, GATA4/NKX2-5 (Mus musculus) (UniProt Q08369+P42582); test: Inhibition of mouse GATA4/mouse NKX2-5 protein-protein interaction expressed in Chlorocebus aethiops COS1 cells harboring 3xHA reporter gene assessed as transcriptional synergy at 10 uM after 24 hrs by luciferase reporter gene assay relative to control; design: scale not given: the % may be the effect or the level left
In short: (§3)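 COS-1 cells seeded 14 000/well, grown overnight, then transfected for 6 h in serum- and antibiotic-free medium with pGL3-3xHA reporter (three NKX2-5 sites, 100 ng/well) plus pMT2-GATA4 and pMT2-NKX2-5 (total 50 ng/well), Fugene 6 at 1:3 DNA/reagent. Compound or 0.1% DMSO vehicle for 24 h, then luminescence read. Triplicates, Grubbs outliers removed, expressed as % of control.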

[4] = biological target: Homeobox protein Nkx-2.5 (Mus musculus) (UniProt P42582); test: Inhibition of mouse NKX2-5 expressed in Chlorocebus aethiops COS1 cells harboring 3xHA reporter gene assessed as protein-induced transcriptional activity at 10 uM after 24 hrs by luciferase reporter gene assay relative to control; design: scale not given: the % may be the effect or the level left; in short: as §1
COS-1 [5] = test: Induction of necrosis in Chlorocebus aethiops COS1 cells assessed as LDH release at 1 to 30 uM after 24 hrs by LDH assay relative to control; details: cos-1, 24 h
In short: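 COS-1 cells in DMEM with 10% FBS at 37 °C, 5% CO₂, plated 10 000/well and exposed next day to 1–30 μM for 24 h. Medium samples mixed with NAD, iodonitrotetrazolium, lactate and phenazine methosulfate in 0.2 M Tris-HCl pH 8.2, 30 min at room temperature. Stopped with acetic acid, A490 read and normalized to maximal and spontaneous release.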

COS-1 [6] = test: Cytotoxicity against Chlorocebus aethiops COS1 cells assessed as reduction in cell viability at 10 uM after 24 hrs by MTT assay relative to control; details: cos-1, 24 h
In short: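 COS-1 cells plated 10 000/well, exposed next day for 24 h (range 1–30 μM). Incubated with 0.5 mg/mL MTT for 2 h at 37 °C, formazan dissolved in DMSO, A550 minus A650 background. Means of 2–3 independent experiments with triplicate wells, % of vehicle-treated cells; toxic if viability fell >10% at 10 μM.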

[7] = biological target: T1, GATA4/NKX2-5 (Mus musculus); test: Enhancement of mouse GATA4/mouse NKX2-5 protein-protein interaction expressed in Chlorocebus aethiops COS1 cells harboring 3xHA reporter gene assessed as transcriptional synergy at 10 uM after 24 hrs by luciferase reporter gene assay relative to control; in short: as §3
[8] = biological target: T1, GATA4/NKX2-5 (Mus musculus); test: Modulation of mouse GATA4/mouse NKX2-5 protein-protein interaction expressed in Chlorocebus aethiops COS1 cells harboring 3xHA reporter gene assessed as transcriptional synergy at 10 uM after 24 hrs by luciferase reporter gene assay relative to control; in short: as §3
[9] = biological target: Transcription factor GATA-4 (Mus musculus) (UniProt Q08369); test: Modulation of mouse GATA4 expressed in Chlorocebus aethiops COS1 cells harboring NP-112 reporter gene assessed as BNP promoter-driven transcriptional activity at 10 uM after 24 hrs by luciferase reporter gene assay relative to control; in short: as §2
[10] = biological target: Homeobox protein Nkx-2.5 (Mus musculus) (UniProt P42582); test: Modulation of mouse NKX2-5 expressed in Chlorocebus aethiops COS1 cells harboring 3xHA reporter gene assessed as protein-induced transcriptional activity at 10 uM after 24 hrs by luciferase reporter gene assay relative to control; in short: as §1
COS-1 [11] = test: Cytotoxicity against Chlorocebus aethiops COS1 cells assessed as reduction in cell viability at 10 uM after 24 hrs by CellTiter-Glo Luminescent Cell Viability assay relative to control; details: cos-1, 24 h
In short: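 Intracellular ATP read-out (CellTiter-Glo) in COS-1 cells plated and treated as for MTT, 24 h exposure, doxorubicin as positive control. Plates equilibrated 30 min at room temperature, washed with PBS, reagent added, mixed 2 min, 15 min at room temperature, then luminescence. Mean + SEM of three independent experiments, % of vehicle-treated cells.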

[12] = biological target: Transcription factor GATA-4 (Mus musculus) (UniProt Q08369); test: Inhibition of mouse GATA4 expressed in Chlorocebus aethiops COS1 cells harboring NP-112 reporter gene assessed as BNP promoter-driven transcriptional activity at 10 uM after 24 hrs by luciferase reporter gene assay relative to control; design: scale not given: the % may be the effect or the level left; in short: as §2
[13] = biological target: T2, GATA4/NKX2-5 (Rattus norvegicus) (UniProt P46152+O35767); test: (§4) Modulation of GATA4/NKX2-5 protein-protein interaction in neonatal Wistar rat cardiomyocytes harboring -534/+4 bp rat BNP proximal promoter assessed as increase in BNP-promoter driven activity at 10 to 30 preincubated for 1 hr followed by hypertrophic agonist endothelin-1 and measured after 24 hrs by luminescence method
In short: (§5)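 Neonatal ventricular myocytes from 2–3-day-old Wistar rats, 50 000/well, cultured 18–20 h in DMEM/F12 with 10% FBS. Transfected 24 h in serum-free CSFM with pGL3-BNP (−534/+4 promoter, 100 ng/well), Fugene 6 1:3. Compound or 0.1% DMSO added in CSFM, endothelin-1 1 h later, luminescence after 24 h. Mean + SD, n = 3; ANOVA with Tukey or Games–Howell.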

[14] = biological target: T2, GATA4/NKX2-5 (Rattus norvegicus); test: as §4, with “reduction” for “increase”; in short: as §5
[15] = biological target: T2, GATA4/NKX2-5 (Rattus norvegicus); test: as §4, with “reduction” for “increase”, “hypertrophic response” for “BNP-promoter driven activity”, “at” for “at 10 to”; in short: as §5

Sequence of Homeobox protein Nkx-2.5 (Mus musculus) (P42582 whole entry): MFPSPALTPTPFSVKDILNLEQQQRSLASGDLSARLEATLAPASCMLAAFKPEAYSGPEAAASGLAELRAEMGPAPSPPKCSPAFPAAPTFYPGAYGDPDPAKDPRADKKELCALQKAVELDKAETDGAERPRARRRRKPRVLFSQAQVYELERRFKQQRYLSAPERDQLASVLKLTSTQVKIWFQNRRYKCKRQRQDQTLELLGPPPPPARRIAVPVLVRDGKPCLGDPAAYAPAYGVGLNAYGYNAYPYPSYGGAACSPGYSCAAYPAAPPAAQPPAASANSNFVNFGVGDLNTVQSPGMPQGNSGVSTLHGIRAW

Compound	Activity [2] [%]	Activity [3] [%]	Activity (COS-1 [5]) [%]	Activity (COS-1 [6])	Activity [8] [%]	other results
Cc1cc(-c2onc(C)c2C(=O)Nc2ccc3oc(-c4ccccc4)cc(=O)c3c2)no1	120	–	–	–	–	Activity [1]: 110%
CCN(c1ccc(NC(=O)c2c(C)noc2-c2cc(C)on2)cc1)C(C)C	120	–	–	–	–	–
CCN(CC)c1ccc(NC(=O)c2c(C)noc2-c2ccccc2)cc1	–	29	< 8	> 10%	–	Activity [4]: 29%
CCN(CC)c1ccc(NC(=O)c2cnc3ncccn23)cc1	130	–	< 8	–	–	Activity [1]: 120%; Activity [7]: 140%
CCN(CC)c1ccc(NC(=O)c2csc(C)c2-c2ccccc2)cc1	–	–	< 8	Non-Toxic	33	Activity [9]: 58%; Activity [10]: 39%
CCN(CC)c1ccc(NC(=O)c2c(-c3cccc([N+](=O)[O-])c3)noc2C)cc1	–	–	< 8	Non-Toxic	65	–
CCC(=O)N(Cc1ccc(N(CC)CC)cc1)c1c(-c2ccccc2)noc1C	–	22	< 8	> 10%	–	Activity (COS-1 [11]): > 10%; Activity [4]: 34%; Activity [12]: 43%
Cc1onc(-c2ccccc2)c1COc1ccc(C(=O)OCCC#N)cc1	–	26	< 8	> 10%	–	Activity (COS-1 [11]): > 10%; Activity [4]: 29%; Activity [12]: 41%
Cc1onc(-c2ccccc2)c1C(=O)N(C1=NC(C)CS1)c1ccc(Cl)cc1 (stereo unspecified)	220	–	< 8	–	–	Activity [13]: Active; Activity (COS-1 [11]): Non-Toxic; Activity [1]: 110%; Activity [7]: 170%
CCN(CC)c1ccc(NC(=O)c2cn(C)nc2-c2cc(C)on2)cc1	130	–	–	–	99	Activity [10]: 93%
CCN(CC)c1ccc(NC(=O)c2c(-c3ccccc3)noc2C)cc1	–	–	< 8	–	50	Activity (COS-1 [11]): > 10%; Activity [9]: 62%; Activity [10]: 49%
Cc1onc(-c2ccccc2)c1C(=O)Nc1ccc(C(=O)OCCCC#N)cc1	110	–	–	–	98	Activity [10]: 97%
CCN(c1ccc(NC(=O)c2cnsc2)cc1)C(C)C	–	12	–	–	–	Activity [14]: Active; Activity [4]: 11%; Activity [12]: 20%; Activity [15]: Active
CC(C)c1ccc(NC(=O)c2noc3c2CCc2sccc2-3)cc1	120	–	–	–	–	Activity [7]: 130%
CC(=O)N(Cc1ccc(N(C)C)cc1)c1c(-c2ccccc2)noc1C	–	28	< 8	> 10%	–	Activity [12]: 47%
CCN(c1ccc(NC(=O)c2c(C)noc2-c2ccccc2)cc1)C(C)C	–	25	< 8	> 10%	–	Activity [4]: 31%; Activity [12]: 41%
CCN(CC)c1ccc(NC(=O)c2cc(C)oc2-c2ccccc2)cc1	–	–	< 8	> 10%	35	Activity [9]: 49%; Activity [10]: 37%
CCc1noc(C)c1C(=O)Nc1ccc(N(CC)CC)cc1	140	–	–	–	100	Activity [1]: 160%
CC(=O)COC(=O)c1ccc(OCc2c(-c3ccccc3)noc2C)cc1	–	–	< 8	> 10%	37	Activity [10]: 41%; Activity [12]: 44%
CCN(CC)c1ccc(NC(=O)c2cnsc2)cc1	–	27	< 8	–	–	Activity (COS-1 [11]): Non-Toxic; Activity [4]: 16%; Activity [9]: 48%
CN(C)c1ccc(/N=C/c2c[nH]nc2-c2ccc(F)cc2)cc1	120	–	–	–	–	Activity [1]: 140%
CCN(CC)c1ccc(NC(=O)c2c(C)noc2-c2snnc2C)cc1	–	24	< 8	> 10%	–	Activity [13]: Active; Activity [4]: 21%; Activity [9]: 68%
CCN(CC)c1ccc(NC(=O)c2cc(C)oc2-c2cc(C)on2)cc1	140	–	–	–	100	Activity [10]: 110%
COc1ccc(-c2cc(NC(=O)c3ccc(C(C)(C)C)cc3)n[nH]2)cc1	–	–	< 8	–	–	Activity (COS-1 [11]): Non-Toxic; Activity [12]: 40%
